Measurements pooled from the literature.
Compare with care: the assays were run in different laboratories.
Target: Mitogen-activated protein kinase kinase kinase kinase 4 (MAP4K4, Homo sapiens, UniProt O95819)

| Compound | observed | mode | method | tested at | endpoint | value |
| --- | --- | --- | --- | --- | --- | --- |
| C[C@H]1CC[C@H](n2c3cnccc3c3cnc(Nc4ccc5c(n4)CCN(C(=O)CO)C5)nc32)CC1 | binding | – | competition with immobilised ligand | 1 µM | remaining binding | 100% |
| C1=C/COCc2cc(ccc2OCCN2CCCC2)Nc2nccc(n2)-c2cccc(c2)COC/1 | binding | – | – | 0.1 µM | remaining binding | 55% |
| C=CC(=O)N1CCC([C@@H]2CCNc3c(C(N)=O)c(-c4ccc(Oc5ccccc5)cc4)nn32)CC1 | enzyme activity | inhibitor | – | 1 µM | inhibition | 23% |
| CCCCC(=O)Nc1ccc(-c2ccc3ncn(CCC)c(=O)c3c2)cn1 | binding | – | competition with immobilised ligand | 0.5 µM | remaining binding | 100% |
| C#Cc1cc(-c2cc(Nc3nc(N[C@@H](C)c4ccc(F)cn4)ncc3Cl)n[nH]2)ccc1C=O | enzyme activity | inhibitor | – | 0.2 µM | inhibition | 11.9% |
| COc1ccc2oc(-c3ccc4nc(N)oc4c3)c/c(=N\c3ccccc3NC(=O)CCN)c2c1 | binding | – | – | 1 µM | remaining binding | 96% |
| C=CC(=O)N1CCC[C@@H](n2nc(-c3ccc(Oc4ccccc4)cc3)c3c(N)ncnc32)C1 | enzyme activity | inhibitor | – | 1 µM | inhibition | 4% |
| Cc1cc(O)c(-c2ccc([C@@H](C)CN(C)C)cc2)c2c1[nH]c(=O)c1sccc12 | enzyme activity | inhibitor | – | 0.1 µM | inhibition | -4% |
| COc1ccc2[nH]c3c4[nH]c5ccc(OC)cc5c4c4c(c3c2c1)C(=O)NC4=O | binding | – | competition with immobilised ligand | 1 µM | remaining binding | 2.7% |
| CC(C)S(=O)(=O)c1ccc2nccc(Nc3ccc4sc(C5CCCC5)nc4c3)c2c1 | enzyme activity | inhibitor | – | 1 µM | activity vs control | 110% |
